Values after ≈ are worked out from the molar mass of the structure shown.
Legend:
Staphylococcus aureus [1] = assay: Antibacterial activity against Staphylococcus aureus ATCC 29213 assessed as reduction in bacterial growth incubated for 24 hrs by broth microdilution method; type: functional
Summary of the method: (§1)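 Cation-adjusted Mueller-Hinton broth microdilution per EUCAST, modified; compounds from DMSO stocks, final DMSO ≤1% v/v; scale starting from 0.49 µM. Static incubation at 35 ± 2 °C, dark, humidified, read at 24 and 48 h. MIC = lowest concentration with no visible growth by eye; duplicates, parallel readings within one dilution step; growth and medium/DMSO controls included.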

Staphylococcus aureus [2] = assay: Antibacterial activity against Staphylococcus aureus ATCC 29213 assessed as reduction in bacterial growth incubated for 48 hrs by broth microdilution method; type: functional; summary of the method: as §1
Staphylococcus aureus [3] = assay: Antibacterial activity against methicillin-resistant Staphylococcus aureus ATCC 43300 assessed as reduction in bacterial growth incubated for 24 hrs by broth microdilution method; type: functional
Summary of the method: (§2)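 EUCAST-based broth microdilution in cation-adjusted Mueller-Hinton broth. DMSO stocks, final DMSO ≤1% v/v, concentration scale starting from 0.49 µM. Static incubation at 35 ± 2 °C, dark and humidified. Run in duplicate, accepted only if parallel MICs differ by at most one dilution step. MIC is the lowest concentration with no visible growth by naked eye.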

Staphylococcus aureus [4] = assay: Antibacterial activity against methicillin-resistant Staphylococcus aureus ATCC 43300 assessed as reduction in bacterial growth incubated for 48 hrs by broth microdilution method; type: functional; summary of the method: as §2
[5] = system: Staphylococcus epidermidis; assay: Antibacterial activity against Staphylococcus epidermidis ATCC 12228 assessed as reduction in bacterial growth incubated for 24 hrs by broth microdilution method; type: functional; summary of the method: as §1
[6] = system: Staphylococcus epidermidis; assay: Antibacterial activity against Staphylococcus epidermidis ATCC 12228 assessed as reduction in bacterial growth incubated for 48 hrs by broth microdilution method; type: functional; summary of the method: as §1
Enterococcus faecalis [7] = assay: Antibacterial activity against Enterococcus faecalis ATCC 29212 assessed as reduction in bacterial growth incubated for 24 hrs by broth microdilution method; type: functional; summary of the method: as §1
Enterococcus faecalis [8] = assay: Antibacterial activity against Enterococcus faecalis ATCC 29212 assessed as reduction in bacterial growth incubated for 48 hrs by broth microdilution method; type: functional; summary of the method: as §1
Escherichia coli [9] = assay: Antibacterial activity against Escherichia coli ATCC 25922 assessed as reduction in bacterial growth incubated for 24 hrs by broth microdilution method; type: functional; summary of the method: as §1
Escherichia coli [10] = assay: Antibacterial activity against Escherichia coli ATCC 25922 assessed as reduction in bacterial growth incubated for 48 hrs by broth microdilution method; type: functional; summary of the method: as §1
HepG2 = assay: Cytotoxicity against human HepG2 cells assessed as reduction in cell viability incubated for 24 hrs by cell-titer 96 aqueous one solution cell proliferation assay; type: functional, cell-based; conditions: HepG2, 24 h
HK-2 = assay: Cytotoxicity against human HK-2 cells assessed as reduction in cell viability incubated for 24 hrs by cell-titer 96 aqueous one solution cell proliferation assay; type: cell-based; conditions: HK-2, 24 h

SMILES | MIC (Staphylococcus aureus [1]) [µM] | MIC (Staphylococcus aureus [2]) [µM] | MIC (Staphylococcus aureus [3]) [µM] | MIC (Staphylococcus aureus [4]) [µM] | MIC [5] [µM] | MIC [6] [µM] | MIC (Enterococcus faecalis [7]) [µM] | MIC (Enterococcus faecalis [8]) [µM] | MIC (Escherichia coli [9]) [µM] | MIC (Escherichia coli [10]) [µM] | IC50 (HepG2) [µM] | IC50 (HK-2) [µM]
CC(C)(C)c1ccc(C(=O)N/N=C/c2cc(I)c(O)c(I)c2)cc1 | 125 (≈ 68.5 µg/mL) | 125 (≈ 68.5 µg/mL) | 125 (≈ 68.5 µg/mL) | 250 (≈ 137 µg/mL) | 125 (≈ 68.5 µg/mL) | 250 (≈ 137 µg/mL) | 250 (≈ 137 µg/mL) | 500 (≈ 274 µg/mL) | > 500 | > 500 | 45.9 | > 250
O=C(NNC(=O)c1cc(I)cc(I)c1O)c1ccc(Cl)cc1 | 62.5 (≈ 33.9 µg/mL) | 62.5 (≈ 33.9 µg/mL) | 62.5 (≈ 33.9 µg/mL) | 62.5 (≈ 33.9 µg/mL) | 31.2 (≈ 17 µg/mL) | 62.5 (≈ 33.9 µg/mL) | 125 (≈ 67.8 µg/mL) | 125 (≈ 67.8 µg/mL) | > 500 | > 500 | 48.6 | –
COc1ccc(C(=O)NNC(=O)c2cc(I)cc(I)c2O)cc1 | 500 (≈ 269 µg/mL) | > 500 | 500 (≈ 269 µg/mL) | > 500 | 500 (≈ 269 µg/mL) | > 500 | 500 (≈ 269 µg/mL) | > 500 | > 500 | > 500 | 132 | –
O=C(NNC(=O)c1cc(I)cc(I)c1O)c1ccc(C(F)(F)F)cc1 | – | – | – | – | – | – | – | – | – | – | 167 | –
O=C(N/N=C/c1cc(I)c(O)c(I)c1)c1ccc(I)cc1 | > 250 | > 250 | > 250 | > 250 | > 250 | > 250 | > 250 | > 250 | > 250 | > 250 | > 50 | –
O=C(NNC(=O)c1cc(I)cc(I)c1O)c1ccccc1 | – | – | – | – | – | – | – | – | – | – | 98 | –
O=C(N/N=C/c1cc(I)cc(I)c1O)c1ccc(I)cc1 | > 125 | > 125 | > 125 | > 125 | > 125 | > 125 | > 125 | > 125 | > 125 | > 125 | 31.8 | –
O=C(N/N=C/c1cc(I)c(O)c(I)c1)c1ccc(F)cc1 | 125 (≈ 63.8 µg/mL) | 500 (≈ 255 µg/mL) | 500 (≈ 255 µg/mL) | > 500 | > 500 | > 500 | > 500 | > 500 | > 500 | > 500 | 117 | –
O=C(N/N=C/c1cc(I)c(O)c(I)c1)c1ccc(O)cc1 | 500 (≈ 254 µg/mL) | 500 (≈ 254 µg/mL) | > 500 | > 500 | > 500 | > 500 | > 500 | > 500 | > 500 | > 500 | 110 | –
Cc1ccc(C(=O)NNC(=O)c2cc(I)cc(I)c2O)cc1 | 125 (≈ 65.3 µg/mL) | > 125 | > 125 | > 125 | 125 (≈ 65.3 µg/mL) | > 125 | > 125 | > 125 | > 125 | > 125 | 86.4 | –
O=C(NNCc1cc(I)cc(I)c1O)c1ccc(Cl)cc1 | 31.2 (≈ 16.5 µg/mL) | 62.5 (≈ 33 µg/mL) | 31.2 (≈ 16.5 µg/mL) | 62.5 (≈ 33 µg/mL) | 15.6 (≈ 8.26 µg/mL) | 15.6 (≈ 8.26 µg/mL) | 15.6 (≈ 8.26 µg/mL) | 15.6 (≈ 8.26 µg/mL) | > 500 | > 500 | 52.2 | –
Cc1ccc(C(=O)N/N=C/c2cc(I)cc(I)c2O)cc1 | > 500 | > 500 | > 500 | > 500 | > 500 | > 500 | > 500 | > 500 | > 500 | > 500 | > 25 | –
O=C(NNC(=O)c1cc(I)cc(I)c1O)c1ccc([N+](=O)[O-])cc1 | – | – | – | – | – | – | – | – | – | – | 159 | –
COc1ccc(C(=O)N/N=C/c2cc(I)c(O)c(I)c2)cc1 | 500 (≈ 261 µg/mL) | 500 (≈ 261 µg/mL) | > 500 | > 500 | > 500 | > 500 | > 500 | > 500 | > 500 | > 500 | > 100 | –
